# From ChEMBL document CHEMBL3227926, “2-Mercaptoacetamidines as gastric antisecretory agents” (J Med Chem, 1979)
# How the values were obtained:
# Canis familiaris [1] = test: Toxicity in beagle dog assessed as emesis administered directly into stomach via gastric cannula; format: organism-based, Canis lupus familiaris; conditions: in vivo, other
# Canis familiaris [2] = test: Inhibition of gastrin tetrapeptide-induced gastric secretion in beagle dog at 2 mg/kg administered directly into stomach via gastric cannula measured after 2 hrs of stimulation; format: functional; conditions: Canis lupus familiaris
# Outline: (§1)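 Conscious female beagles (5-9 kg) with chronic gastric fistula. Dose in 50 mL 1% methylcellulose was put into the stomach via the cannula 1 h before gastrin tetrapeptide 64 µg/kg sc (from 640 µg/mL in 30% Me2SO); controls got vehicle. Juice was collected for 2 h. Volume was measured, titratable acid obtained by titration to pH 7 with 0.01 N NaOH, and total acid taken as volume × concentration.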
# Canis familiaris [3] = test: Toxicity in beagle dog assessed as tachycardia administered directly into stomach via gastric cannula; format: organism-based, Canis lupus familiaris; conditions: in vivo, other
# Canis familiaris [4] = test: Toxicity in beagle dog assessed as gastric bleeding administered directly into stomach via gastric cannula; format: organism-based, Canis lupus familiaris; conditions: in vivo, other
# Canis familiaris [5] = test: Inhibition of gastrin tetrapeptide-induced gastric secretion in beagle dog at 32 mg/kg administered directly into stomach via gastric cannula measured after 2 hrs of stimulation; format: functional; conditions: Canis lupus familiaris; outline: as §1
# Canis familiaris [6] = test: Inhibition of gastrin tetrapeptide-induced gastric secretion in beagle dog at 16 mg/kg administered directly into stomach via gastric cannula measured after 2 hrs of stimulation; format: functional; conditions: Canis lupus familiaris; outline: as §1
# [7] = Dissociation constant, apparent pKa of the compound in 20% EtOH/H2O; format: physicochemical; conditions: read-out: Apparent_pKa
# Outline: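 Potentiometric titration in 20% EtOH–H2O with a glass-calomel electrode. Sample was titrated directly with 0.5 N NaOH, or dissolved with excess NaOH and back-titrated with 0.5 N HCl. pKa was read as the pH at the half-neutralization point of the curve.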
# Canis familiaris [8] = test: Inhibition of gastrin tetrapeptide-induced gastric secretion in beagle dog assessed as titratable acid at 16 mg/kg administered directly into stomach via gastric cannula measured after 2 hrs of stimulation; format: functional; conditions: Canis lupus familiaris; outline: as §1
# Canis familiaris [9] = test: Inhibition of gastrin tetrapeptide-induced gastric secretion in beagle dog assessed as volume at 16 mg/kg administered directly into stomach via gastric cannula measured after 2 hrs of stimulation; format: functional; conditions: Canis lupus familiaris; outline: as §1
# Canis familiaris [10] = test: Inhibition of gastrin tetrapeptide-induced gastric secretion in beagle dog assessed as volume at 32 mg/kg administered directly into stomach via gastric cannula measured after 2 hrs of stimulation; format: functional; conditions: Canis lupus familiaris; outline: as §1
# Canis familiaris [11] = test: Inhibition of gastrin tetrapeptide-induced gastric secretion in beagle dog assessed as total acid output at 32 mg/kg administered directly into stomach via gastric cannula measured after 2 hrs of stimulation; format: functional; conditions: Canis lupus familiaris; outline: as §1
# Canis familiaris [12] = test: Inhibition of gastrin tetrapeptide-induced gastric secretion in beagle dog assessed as titratable acid at 32 mg/kg administered directly into stomach via gastric cannula measured after 2 hrs of stimulation; format: functional; conditions: Canis lupus familiaris; outline: as §1
# Canis familiaris [13] = test: Inhibition of gastrin tetrapeptide-induced gastric secretion in beagle dog assessed as total acid output at 16 mg/kg administered directly into stomach via gastric cannula measured after 2 hrs of stimulation; format: functional; conditions: Canis lupus familiaris; outline: as §1
# Canis familiaris [14] = test: Inhibition of gastrin tetrapeptide-induced gastric secretion in beagle dog at 4 mg/kg administered directly into stomach via gastric cannula measured after 2 hrs of stimulation; format: functional; conditions: Canis lupus familiaris; outline: as §1
# Canis familiaris [15] = test: Inhibition of gastrin tetrapeptide-induced gastric secretion in beagle dog assessed as total acid output at 8 mg/kg administered directly into stomach via gastric cannula measured after 2 hrs of stimulation; format: functional; conditions: Canis lupus familiaris; outline: as §1
# Canis familiaris [16] = test: Inhibition of histamine-induced gastric secretion in beagle dog assessed as titratable acid at 32 mg/kg administered directly into stomach via gastric cannula measured after 2 hrs of stimulation; format: functional; conditions: Canis lupus familiaris
# Outline: (§2)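 Fistulated conscious female beagles (5-9 kg) got the dose intragastrically via cannula in 50 mL 1% methylcellulose, with vehicle controls. Histamine 64 µg base/kg sc (diphosphate in saline) was given 1 h later. Output over 2 h was assessed as volume, titratable acid (titration to pH 7, 0.01 N NaOH) and total acid output (volume × concentration).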
# Canis familiaris [17] = test: Inhibition of histamine-induced gastric secretion in beagle dog assessed as total acid output at 32 mg/kg administered directly into stomach via gastric cannula measured after 2 hrs of stimulation; format: functional; conditions: Canis lupus familiaris; outline: as §2
# Canis familiaris [18] = test: Inhibition of gastrin tetrapeptide-induced gastric secretion in beagle dog assessed as titratable acid at 8 mg/kg administered directly into stomach via gastric cannula measured after 2 hrs of stimulation; format: functional; conditions: Canis lupus familiaris; outline: as §1
# Canis familiaris [19] = test: Inhibition of 2-deoxy-D-glucose-induced gastric secretion in beagle dog assessed as volume at 8 mg/kg administered directly into stomach via gastric cannula measured after 2 hrs of stimulation; format: functional; conditions: Canis lupus familiaris
# Outline: (§3)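 Female beagles (5-9 kg), nonanesthetized, with chronic gastric fistula. Test agent was given in 50 mL 1% methylcellulose through the gastric cannula, with vehicle controls, 1 h before 2-deoxy-D-glucose 200 mg/kg sc in saline. The 2 h collection was measured for volume and for acid by titration to pH 7 with 0.01 N NaOH; total acid was calculated as volume × concentration.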
# Canis familiaris [20] = test: Inhibition of histamine-induced gastric secretion in beagle dog assessed as volume at 32 mg/kg administered directly into stomach via gastric cannula measured after 2 hrs of stimulation; format: functional; conditions: Canis lupus familiaris; outline: as §2
# Canis familiaris [21] = test: Inhibition of 2-deoxy-D-glucose-induced gastric secretion in beagle dog assessed as total acid output at 8 mg/kg administered directly into stomach via gastric cannula measured after 2 hrs of stimulation; format: functional; conditions: Canis lupus familiaris; outline: as §3
# Canis familiaris [22] = test: Inhibition of 2-deoxy-D-glucose-induced gastric secretion in beagle dog assessed as titratable acid at 8 mg/kg administered directly into stomach via gastric cannula measured after 2 hrs of stimulation; format: functional; conditions: Canis lupus familiaris; outline: as §3
# Canis familiaris [23] = test: Inhibition of 2-deoxy-D-glucose-induced gastric secretion in beagle dog assessed as volume at 16 mg/kg administered directly into stomach via gastric cannula measured after 2 hrs of stimulation; format: functional; conditions: Canis lupus familiaris; outline: as §3
# Canis familiaris [24] = test: Inhibition of gastrin tetrapeptide-induced gastric secretion in beagle dog at 8 mg/kg administered directly into stomach via gastric cannula measured after 2 hrs of stimulation; format: functional; conditions: Canis lupus familiaris; outline: as §1
# Canis familiaris [25] = test: Inhibition of gastrin tetrapeptide-induced gastric secretion in beagle dog assessed as volume at 8 mg/kg administered directly into stomach via gastric cannula measured after 2 hrs of stimulation; format: functional; conditions: Canis lupus familiaris; outline: as §1
# Canis familiaris [26] = test: Inhibition of 2-deoxy-D-glucose-induced gastric secretion in beagle dog assessed as titratable acid at 16 mg/kg administered directly into stomach via gastric cannula measured after 2 hrs of stimulation; format: functional; conditions: Canis lupus familiaris; outline: as §3
# Canis familiaris [27] = test: Inhibition of 2-deoxy-D-glucose-induced gastric secretion in beagle dog assessed as total acid output at 16 mg/kg administered directly into stomach via gastric cannula measured after 2 hrs of stimulation; format: functional; conditions: Canis lupus familiaris; outline: as §3
smiles,measurement,setting,value
Cl.SCC1=NCCN1,Activity,Canis familiaris [1],Toxic
same,inhibition in vivo at 2 mg/kg,Canis familiaris [2],100%
same,Activity,Canis familiaris [3],Toxic
same,Activity,Canis familiaris [4],Toxic
Cl.N=C(CS)Nc1cccc(Cl)c1,inhibition in vivo at 32 mg/kg,Canis familiaris [5],61%
same,Activity,Canis familiaris [1],Toxic
same,inhibition in vivo at 16 mg/kg,Canis familiaris [6],16%
same,Activity,Canis familiaris [3],Toxic
same,Activity,Canis familiaris [4],Toxic
N=C(CSCc1ccccc1)NC[C@@H]1C[C@H]2CC[C@H]1C2 (relative stereo; 51),Activity,Canis familiaris [1],Toxic
same,inhibition in vivo at 16 mg/kg,Canis familiaris [6],19%
same,Activity,Canis familiaris [3],Toxic
same,Activity,Canis familiaris [4],Toxic
same,pKa,[7],11
Cl.N=C(CCS)NCc1ccccc1,inhibition in vivo at 32 mg/kg,Canis familiaris [5],42%
same,Activity,Canis familiaris [1],Toxic
same,inhibition in vivo at 16 mg/kg,Canis familiaris [6],18%
same,Activity,Canis familiaris [3],Toxic
same,Activity,Canis familiaris [4],Toxic
CNC(=S)NCCSCc1[nH]cnc1C [METIAMIDE],inhibition in vivo at 16 mg/kg,Canis familiaris [8],91%
same,inhibition in vivo at 16 mg/kg,Canis familiaris [9],65%
same,inhibition in vivo at 32 mg/kg,Canis familiaris [10],83%
same,inhibition in vivo at 32 mg/kg,Canis familiaris [11],90%
same,inhibition in vivo at 32 mg/kg,Canis familiaris [12],70%
same,inhibition in vivo at 16 mg/kg,Canis familiaris [13],64%
CCNC(=N)CS.Cl,Activity,Canis familiaris [1],Toxic
same,inhibition in vivo at 4 mg/kg,Canis familiaris [14],90%
same,inhibition in vivo at 2 mg/kg,Canis familiaris [2],27%
same,Activity,Canis familiaris [3],Toxic
same,Activity,Canis familiaris [4],Toxic
Cl.N=C(CS)NCC12CC3CC(CC(C3)C1)C2,inhibition in vivo at 8 mg/kg,Canis familiaris [15],8%
same,inhibition in vivo at 32 mg/kg,Canis familiaris [16],40%
same,inhibition in vivo at 32 mg/kg,Canis familiaris [17],55%
same,inhibition in vivo at 8 mg/kg,Canis familiaris [18],0%
same,inhibition in vivo at 8 mg/kg,Canis familiaris [19],31%
same,inhibition in vivo at 32 mg/kg,Canis familiaris [20],36%
same,inhibition in vivo at 16 mg/kg,Canis familiaris [8],91%
same,inhibition in vivo at 8 mg/kg,Canis familiaris [21],42%
same,inhibition in vivo at 8 mg/kg,Canis familiaris [22],18%
same,inhibition in vivo at 16 mg/kg,Canis familiaris [23],79%
same,Activity,Canis familiaris [1],Toxic
same,inhibition in vivo at 8 mg/kg,Canis familiaris [24],47%
same,inhibition in vivo at 16 mg/kg,Canis familiaris [9],74%
same,inhibition in vivo at 8 mg/kg,Canis familiaris [25],7%
same,inhibition in vivo at 16 mg/kg,Canis familiaris [26],85%
same,inhibition in vivo at 16 mg/kg,Canis familiaris [27],97%
same,inhibition in vivo at 16 mg/kg,Canis familiaris [6],74%
same,Activity,Canis familiaris [3],Toxic
same,Activity,Canis familiaris [4],Toxic
same,inhibition in vivo at 16 mg/kg,Canis familiaris [13],83%
